Measured values reported in ChEMBL document CHEMBL2385015, “Alkaloids and polyketides from Penicillium citrinum, an endophyte isolated from the Moroccan plant Ceratonia siliqua” (J Nat Prod, 2013).
The source made the active and inactive calls. The rule behind the calls is not given here.

How the values were obtained:
Streptococcus pneumoniae = experiment: Antibacterial activity against Streptococcus pneumoniae ATCC 49619 at 64 ug/mL by broth microdilution method; type: functional, organism-based
L5178Y = experiment: Cytotoxicity against mouse L5178Y cells by MTT assay; type: functional, cell-based
How it was run: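 Growth of L5178Y mouse lymphoma cells measured by MTT (microculture tetrazolium) assay relative to untreated controls. Medium with 0.1% EGMME–DMSO served as negative control and the depsipeptide kahalalide F as positive control.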

Escherichia coli = experiment: Antibacterial activity against Escherichia coli ATCC 25922 at 64 ug/mL by broth microdilution method; type: functional, organism-based
Staphylococcus aureus = experiment: Antibacterial activity against Staphylococcus aureus ATCC 29213 at 64 ug/mL by broth microdilution method; type: functional, organism-based

Row | Structure (SMILES) | Activity (Streptococcus pneumoniae) | IC50 (L5178Y) | Activity (Escherichia coli) | Activity (Staphylococcus aureus)
1 | COc1cc(O)c(C)c2c1[C@@H](c1ccc3n1C(=O)c1c-3[nH]c3ccccc3c1=O)O[C@@H](C)C2 [CITRIQUINOCHROMAN] | inactive | 6.1 µM | inactive | inactive
2 | COc1cc(O)c(C)c2cc(C)ncc12 | inactive | > 10 µM | inactive | inactive
3 | CC1=C[C@H](O)[C@H]2C[C@@H](CO)C[C@@H](C)[C@@H]2[C@H]1/C=C/C=C/C(=O)O | inactive | > 10 µM | inactive | inactive
4 | O=C1c2c([nH]c3ccccc3c2=O)C2CCCN12 (centres undefined) | inactive | > 10 µM | inactive | inactive
5 | C[C@@H]1C[C@@](C)(O)Cc2ccc(CO)c(/C=C/C=C/C(=O)O)c21 | inactive | > 10 µM | inactive | inactive
6 | CC(=O)c1c(CC(=O)O)cc(O)c(C)c1O | inactive | > 10 µM | inactive | inactive
